In ChEMBL document CHEMBL2203264, “Optimization of imidazo[4,5-b]pyridine-based kinase inhibitors: identification of a dual FLT3/Aurora kinase inhibitor as an orally bioavailable preclinical development candidate for the treatment of acute myeloid leukemia” (J Med Chem, 2012):
The source made the active and inactive calls. The calls are words filed in the database; no cut-off is given here.

Columns and labels:
Cytochrome P450 3A4 = Cytochrome P450 3A4 (Homo sapiens, UniProt P08684); assay: Inhibition of human liver microsome CYP3A4 by LC-MS-MS analysis; type: ADME
Method in brief: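 Pooled human liver microsomes (50 donors) at 0.5 mg/mL protein, 10 min incubation; metabolite detected by LC-MS/MS with positive ESI.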

Mus musculus [1] = assay: Inhibition of Stat5 phosphorylation at Y694 in tumor of human MV4-11 cells xenografted CrTacNCr-Fox1(nu) athymic mouse at 50 to 100 mg/kg, po bid for 4 days measured after 2 hrs post final dose; type: functional, organism-based
Method in brief: (§1)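 MV4-11 xenograft-bearing athymic mice dosed orally at 50 or 100 mg/kg twice daily for 4 days, starting 17 days after implantation. Tumors harvested 2 h after the final dose. Western blotting for phospho-histone H3 (S10) and phospho-Stat5 (Y694), with total histone H3, total Stat5 and GAPDH as loading controls.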

[2] = Half life in Sprague-Dawley rat at 5 mg/kg, iv; type: ADME, organism-based; set-up: dose 5 mg/kg, route intravenous; conditions: in vivo
Method in brief: (§2)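 Female Sprague-Dawley rats, 5 mg/kg. Oral vehicle 10% DMSO, 5% Tween 80, 20% PEG400 in water; iv vehicle 10% DMSO, 5% Tween 20, 85% saline, 0.3% 1 M HCl. Serial tail-vein plasma at 15, 30 min and 2, 4, 6, 24 h. Methanol precipitation with olomoucine internal standard, then LC-MS (C18 BEH, positive ESI MRM).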

[3] = Clearance in Balb/C mouse at 5 mg/kg, iv; type: ADME, organism-based; set-up: dose 5 mg/kg, route intravenous; conditions: in vivo
Method in brief: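 Female Balb/C mice given a single 5 mg kg^-1 iv dose in 10% DMSO, 5% Tween 20 in saline. Mice sacrificed at 5, 15, 30 min and 1, 2, 4, 6, 24 h. Plasma from cardiac blood, methanol protein precipitation with olomoucine internal standard, LC–MS (positive ESI MRM). Clearance given in L/h.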

Mus musculus [4] = assay: Volume of distribution in Balb/C mouse at 5 mg/kg, iv and 5 mg/kg, po; type: ADME, organism-based; conditions: in vivo
Method in brief: (§3)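 Female Balb/C mice given 5 mg/kg po or iv in 10% DMSO, 5% Tween 20 in saline. Killed at 5, 15, 30 min and 1, 2, 4, 6, 24 h; plasma from cardiac blood. Methanol protein precipitation with olomoucine internal standard, then LC-MS (reverse-phase C18, positive ESI MRM).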

[5] = Oral bioavailability in Balb/C mouse at 5 mg/kg; type: ADME, organism-based; conditions: in vivo; method in brief: as §3
Cytochrome P450 2A6 = molecular target: T1, Cytochrome P450 2A6 (Homo sapiens, UniProt P11509); assay: Inhibition of human liver microsome CYP2A6 by LC-MS-MS analysis; type: ADME
T1 sequence (P11509 whole entry): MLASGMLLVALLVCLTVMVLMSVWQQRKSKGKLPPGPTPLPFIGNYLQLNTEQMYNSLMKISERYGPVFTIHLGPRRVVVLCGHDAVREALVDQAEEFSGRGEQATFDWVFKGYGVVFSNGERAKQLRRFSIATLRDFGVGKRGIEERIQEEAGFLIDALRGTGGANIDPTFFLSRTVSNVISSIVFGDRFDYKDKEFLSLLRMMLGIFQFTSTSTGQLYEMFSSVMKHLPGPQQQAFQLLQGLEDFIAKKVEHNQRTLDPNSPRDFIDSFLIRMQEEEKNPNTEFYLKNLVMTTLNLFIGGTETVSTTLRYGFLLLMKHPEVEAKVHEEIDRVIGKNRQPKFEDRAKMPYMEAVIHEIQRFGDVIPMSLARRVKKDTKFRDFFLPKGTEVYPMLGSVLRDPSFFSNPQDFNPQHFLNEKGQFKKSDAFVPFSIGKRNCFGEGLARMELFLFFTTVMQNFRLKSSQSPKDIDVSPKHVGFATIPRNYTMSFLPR
Method in brief: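 Pooled human liver microsomes (50 donors) at 0.5 mg/mL protein, incubated for 10 min with isoform-selective probe substrates. Metabolite formation was detected by LC–MS/MS with positive ESI.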

Plasma = assay: Plasma protein binding in mouse; type: ADME, cell-free
Mus musculus [6] = assay: Toxicity in CrTacNCr-Fox1(nu) athymic mouse assessed as body weight loss at 50 to 100 mg/kg, po administered 10 days post implantation daily for 7 days; type: organism-based; set-up: dose 50-100 mg/kg, route oral; conditions: in vivo
MV4-11 [7] = assay: Antitumor activity against human MV4-11 cells xenografted in CrTacNCr-Fox1(nu) athymic mouse assessed as tumor growth inhibition at 50 mg/kg, po bid administered 10 days post implantation daily for 7 days measured after 11 days; type: functional; set-up: scale not given: the % may be the effect or the level left
Method in brief: (§4)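 Female adult CrTacNcr-Fox1(nu) athymic mice, s.c. 10^7 FLT3-ITD-positive MV4-11 cells; treatment began at 10 days (mean tumor volume at least 100 mm^3). Oral 50 or 100 mg/kg in 10% DMSO, 20% PEG 400, 5% Tween 80, 65% water, or vehicle alone; n = 5 per group. Dosed twice daily for 7 days, then once daily for 4 days; study ended day 60.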

MV4-11 [8] = assay: Antitumor activity against human MV4-11 cells xenografted in CrTacNCr-Fox1(nu) athymic mouse assessed as reduction in tumor relapse at 50 to 100 mg/kg, po bid administered 10 days post implantation daily for 7 days measured after 60 days; type: functional; set-up: scale not given: the % may be the effect or the level left; conditions: dose mg/kg 50-100; method in brief: as §4
Caco-2 = assay: Permeability across human Caco2 cells; type: ADME, cell-based
[9] = Oral bioavailability in Sprague-Dawley rat at 5 mg/kg; type: ADME, organism-based; conditions: in vivo; method in brief: as §2
[10] = Metabolic stability in mouse liver microsomes assessed as parent compound metabolism after 30 mins by LC-MS analysis; type: ADME, Microsome; conditions: read-out: Drug metabolism
Method in brief: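 Male CD1 mouse liver microsomes (1 mg/mL protein) incubated with 10 μM compound plus NADPH 1 mM, UDPGA 2.5 mM and MgCl2 3 mM in 10 mM PBS at 37 °C for 0 and 30 min. NADPH/UDPGA-free controls included. LC–MS quantitation of remaining compound; reported as percent parent metabolized after 30 min.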

[11] = molecular target: Platelet-derived growth factor receptor beta (Homo sapiens) (UniProt P09619); assay: Inhibition of PDGFRB at 1 uM
Method in brief: (§5)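 KINOMEScan competition-binding panel of 442 kinases (386 nonmutant) tested at 1 μM. Binding is read as percent of control ligand competition; <10% of control counts as a hit for the S(10) score.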

[12] = Half life in Balb/C mouse at 5 mg/kg, iv; type: ADME, organism-based; set-up: dose 5 mg/kg, route intravenous; conditions: in vivo; method in brief: as §3
Mus musculus [13] = assay: Inhibition of Histone H3 phosphorylation in tumor of human MV4-11 cells xenografted CrTacNCr-Fox1(nu) athymic mouse at 50 to 100 mg/kg, po bid for 4 days measured after 2 hrs post final dose; type: functional, organism-based; method in brief: as §1
[14] = molecular target: Proto-oncogene tyrosine-protein kinase receptor Ret (Homo sapiens) (UniProt P07949); assay: Inhibition of RET at 1 uM; method in brief: as §5
[15] = AUC (infinity) in Sprague-Dawley rat at 5 mg/kg, iv; type: ADME, organism-based; set-up: time infinity, dose 5 mg/kg, route intravenous; conditions: plasma
Method in brief: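 Female Sprague–Dawley rats dosed iv at 5 mg/kg in 10% DMSO, 5% Tween 20, 85% saline, 0.3% 1 M HCl. Serial tail-vein bleeds at 15, 30 min and 2, 4, 6, 24 h. Plasma was methanol-precipitated with olomoucine internal standard, then analysed by LC–MS (positive ESI MRM).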

Chain of Proto-oncogene tyrosine-protein kinase receptor Ret (Homo sapiens) (P07949 whole entry): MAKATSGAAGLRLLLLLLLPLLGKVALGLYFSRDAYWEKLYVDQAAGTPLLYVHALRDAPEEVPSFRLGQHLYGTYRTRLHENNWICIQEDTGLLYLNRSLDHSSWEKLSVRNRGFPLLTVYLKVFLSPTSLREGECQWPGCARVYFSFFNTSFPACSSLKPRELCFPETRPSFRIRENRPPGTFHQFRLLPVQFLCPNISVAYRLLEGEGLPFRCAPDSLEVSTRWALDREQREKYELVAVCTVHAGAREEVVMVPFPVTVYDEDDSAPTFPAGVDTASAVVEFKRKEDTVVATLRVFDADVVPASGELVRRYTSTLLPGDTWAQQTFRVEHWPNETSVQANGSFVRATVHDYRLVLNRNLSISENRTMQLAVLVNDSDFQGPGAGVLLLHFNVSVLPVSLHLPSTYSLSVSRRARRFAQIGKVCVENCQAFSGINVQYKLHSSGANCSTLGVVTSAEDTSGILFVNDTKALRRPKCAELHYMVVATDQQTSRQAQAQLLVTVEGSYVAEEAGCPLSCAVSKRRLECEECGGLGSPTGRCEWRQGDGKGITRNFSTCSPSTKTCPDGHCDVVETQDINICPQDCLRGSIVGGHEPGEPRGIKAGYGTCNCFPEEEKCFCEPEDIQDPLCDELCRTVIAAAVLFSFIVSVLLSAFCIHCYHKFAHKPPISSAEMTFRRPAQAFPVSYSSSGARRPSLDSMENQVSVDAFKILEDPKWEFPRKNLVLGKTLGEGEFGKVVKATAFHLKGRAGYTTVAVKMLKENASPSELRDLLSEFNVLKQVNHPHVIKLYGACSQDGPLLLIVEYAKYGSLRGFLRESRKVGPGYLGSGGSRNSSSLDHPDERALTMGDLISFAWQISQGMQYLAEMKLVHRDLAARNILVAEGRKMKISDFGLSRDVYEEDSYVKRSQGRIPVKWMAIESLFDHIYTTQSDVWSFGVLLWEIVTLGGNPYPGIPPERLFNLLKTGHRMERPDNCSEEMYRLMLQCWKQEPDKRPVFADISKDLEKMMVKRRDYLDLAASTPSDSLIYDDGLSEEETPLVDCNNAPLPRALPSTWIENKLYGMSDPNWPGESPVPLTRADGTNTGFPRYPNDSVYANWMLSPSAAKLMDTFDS
Chain of Cytochrome P450 3A4 (P08684 whole entry): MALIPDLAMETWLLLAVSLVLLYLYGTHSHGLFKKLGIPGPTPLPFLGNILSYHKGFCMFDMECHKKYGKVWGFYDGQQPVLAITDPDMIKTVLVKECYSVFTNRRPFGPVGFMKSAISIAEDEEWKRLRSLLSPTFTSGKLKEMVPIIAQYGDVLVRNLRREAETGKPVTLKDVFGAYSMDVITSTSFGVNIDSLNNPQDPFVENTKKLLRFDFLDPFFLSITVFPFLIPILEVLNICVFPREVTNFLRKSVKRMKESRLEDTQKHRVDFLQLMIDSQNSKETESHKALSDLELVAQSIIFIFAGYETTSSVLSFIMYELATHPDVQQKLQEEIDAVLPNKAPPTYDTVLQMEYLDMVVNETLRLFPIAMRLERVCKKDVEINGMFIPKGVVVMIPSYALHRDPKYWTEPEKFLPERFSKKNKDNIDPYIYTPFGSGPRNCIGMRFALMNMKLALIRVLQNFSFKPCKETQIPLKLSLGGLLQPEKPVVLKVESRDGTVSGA
Chain of Platelet-derived growth factor receptor beta (Homo sapiens) (P09619 whole entry): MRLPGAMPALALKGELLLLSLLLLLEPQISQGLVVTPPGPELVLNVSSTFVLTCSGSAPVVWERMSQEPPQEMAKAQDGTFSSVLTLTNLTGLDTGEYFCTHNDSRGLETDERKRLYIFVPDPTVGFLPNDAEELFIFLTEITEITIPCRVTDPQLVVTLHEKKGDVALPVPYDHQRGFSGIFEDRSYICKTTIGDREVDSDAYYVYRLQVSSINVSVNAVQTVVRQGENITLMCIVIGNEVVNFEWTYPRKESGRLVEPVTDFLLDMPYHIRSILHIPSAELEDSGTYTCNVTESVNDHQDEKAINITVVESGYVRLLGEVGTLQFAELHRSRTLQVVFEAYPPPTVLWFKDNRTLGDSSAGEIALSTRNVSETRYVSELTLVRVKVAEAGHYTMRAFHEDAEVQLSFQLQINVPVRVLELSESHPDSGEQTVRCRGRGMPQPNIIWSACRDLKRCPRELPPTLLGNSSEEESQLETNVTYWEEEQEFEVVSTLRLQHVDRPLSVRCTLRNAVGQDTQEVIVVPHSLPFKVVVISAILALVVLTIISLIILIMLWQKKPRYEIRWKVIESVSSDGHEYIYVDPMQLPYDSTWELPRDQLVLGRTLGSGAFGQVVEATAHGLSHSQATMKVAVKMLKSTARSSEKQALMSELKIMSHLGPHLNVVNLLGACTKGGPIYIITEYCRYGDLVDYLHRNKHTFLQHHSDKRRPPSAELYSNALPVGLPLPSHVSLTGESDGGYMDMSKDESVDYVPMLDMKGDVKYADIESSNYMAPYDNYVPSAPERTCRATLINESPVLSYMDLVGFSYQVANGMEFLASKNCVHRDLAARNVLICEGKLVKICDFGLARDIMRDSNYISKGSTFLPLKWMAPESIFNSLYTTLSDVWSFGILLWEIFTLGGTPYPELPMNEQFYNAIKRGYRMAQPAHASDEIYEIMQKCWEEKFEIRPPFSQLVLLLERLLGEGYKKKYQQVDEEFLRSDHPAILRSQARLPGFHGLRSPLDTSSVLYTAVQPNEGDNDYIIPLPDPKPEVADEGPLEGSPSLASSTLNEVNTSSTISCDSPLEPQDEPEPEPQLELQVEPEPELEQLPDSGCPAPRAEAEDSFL

Which IC50 (Cytochrome P450 3A4) does the source give for Cc1nn(C)cc1-c1nc2c(N3CCN(Cc4ccc(Cl)cc4)CC3)c(Cl)cnc2[nH]1 [MOBINITINIB] here?
Its IC50 is over 10 µM.

What about the inhibition (Mus musculus [1]) of the same compound?
Its inhibition is “Active”.

What about the half-life [2] of the same compound?
Its half-life is 4.62 h.

What about the clearance [3] of the same compound?
The clearance was 0.967 mL/min.

And the Vd (Mus musculus [4])?
Its Vd is 3.3 L/kg.

What about the bioavailability [5] of the same compound?
Its bioavailability is 100%.

What about the IC50 (Cytochrome P450 2A6) of the same compound?
The IC50 was over 10 µM.

What about the PPB (Plasma) of the same compound?
The PPB was 97.3%.

What about the Activity (Mus musculus [6]) of the same compound?
The Activity was “Non-toxic”.

And the Activity (MV4-11 [7])?
Its Activity is 42%.

And the Activity (MV4-11 [8])?
Its Activity is 60%.

And the permeability (Caco-2)?
Its permeability is 18.6 ×10⁻⁶ cm/s.

And the bioavailability [9]?
Its bioavailability is 79%.

What about the metabolised at 0.5 h [10] of the same compound?
Its metabolised at 0.5 h is 34%.

What about the inhibition [11] of the same compound?
The inhibition was 4%.

What about the half-life [12] of the same compound?
The half-life was 0.84 h.

And the inhibition (Mus musculus [13])?
Its inhibition is “Active”.

What about the inhibition [14] of the same compound?
The inhibition was 1.8%.

What about the AUC(0-inf) [15] of the same compound?
Its AUC(0-inf) is 39.9 µM·h.
